pIC50: −log10 of the molar value.
Key:
BGC-823 = test: In vitro antitumor activity against BGC-823 cell lines by using MTT assay; assay type: functional, cell-based; details: Homo sapiens
In short: (§1)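 Tetrazolium salt (MTT) read-out of in vitro growth inhibition; the reported value is the concentration producing 50% inhibition (IC50).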

HeLa = test: In vitro antitumor activity against HeLa cell lines by using MTT assay; assay type: functional, cell-based; details: Homo sapiens; in short: as §1

| SMILES | pIC50 (BGC-823) | pIC50 (HeLa) |
| --- | --- | --- |
| CC(=O)NCCCCNCCCNC(=O)c1csc(-c2csc(CCNC(=O)[C@@H](NC(=O)[C@@H](C)C(O)C(C)NC(=O)[C@@H](NC(=O)c3nc([C@H](CC(N)=O)NCC(N)C(N)=O)nc(N)c3C)[C@@H](O[C@@H]3O[C@@H](CO)[C@@H](O)[C@@H](O)[C@@H]3O[C@H]3O[C@H](CO)[C@@H](O)[C@H](OC(N)=O)[C@@H]3O)c3c[nH]cn3)[C@@H](C)O)n2)n1 (some centres undefined) | 4.66 | 4.82 |
| Cc1c(N)nc([C@H](CC(N)=O)NCC(N)C(N)=O)nc1C(=O)N[C@H](C(=O)NC(C)C(O)[C@H](C)C(=O)N[C@H](C(=O)NCCc1nc(-c2nc(C(=O)NCCCNCCCCNC=O)cs2)cs1)[C@@H](C)O)[C@@H](O[C@@H]1O[C@@H](CO)[C@@H](O)[C@@H](O)[C@@H]1O[C@H]1O[C@H](CO)[C@@H](O)[C@H](OC(N)=O)[C@@H]1O)c1c[nH]cn1 (some centres undefined) | 4.51 | 4.91 |
| Cc1c(N)nc([C@H](CC(N)=O)NCC(N)C(N)=O)nc1C(=O)N[C@H](C(=O)NC(C)C(O)[C@H](C)C(=O)N[C@H](C(=O)NCCc1nc(-c2nc(C(=O)NCCC[S+](C)C)cs2)cs1)[C@@H](C)O)[C@@H](O[C@@H]1O[C@@H](CO)[C@@H](O)[C@H](O)[C@@H]1O[C@H]1O[C@H](CO)[C@@H](O)[C@H](OC(N)=O)[C@@H]1O)c1c[nH]cn1 (some centres undefined) | 5.00 | 4.79 |

Further compounds by rising pIC50 (BGC-823), results first:

| pIC50 (BGC-823) | pIC50 (HeLa) | SMILES |
| --- | --- | --- |
| 4.97 | 4.83 | Cc1c(N)nc([C@H](CC(N)=O)NCC(N)C(N)=O)nc1C(=O)N[C@H](C(=O)NC(C)C(O)[C@H](C)C(=O)N[C@H](C(=O)NCCc1nc(-c2nc(C(=O)NCCCNCCCCNC(=O)c3ccccn3)cs2)cs1)[C@@H](C)O)[C@@H](O[C@@H]1O[C@@H](CO)[C@@H](O)[C@@H](O)[C@@H]1O[C@H]1O[C@H](CO)[C@@H](O)[C@H](OC(N)=O)[C@@H]1O)c1c[nH]cn1 (some centres undefined) |
| 5.13 | 4.93 | Cc1c(N)nc([C@H](CC(N)=O)NCC(N)C(N)=O)nc1C(=O)N[C@H](C(=O)NC(C)C(O)[C@H](C)C(=O)N[C@H](C(=O)NCCc1nc(-c2nc(C(=O)NCCCNCCCCNC(=O)c3ccccc3)cs2)cs1)[C@@H](C)O)[C@@H](O[C@@H]1O[C@@H](CO)[C@@H](O)[C@@H](O)[C@@H]1O[C@H]1O[C@H](CO)[C@@H](O)[C@H](OC(N)=O)[C@@H]1O)c1c[nH]cn1 (some centres undefined) |
| 5.19 | 4.84 | CCC(=O)NCCCCNCCCNC(=O)c1csc(-c2csc(CCNC(=O)[C@@H](NC(=O)[C@@H](C)C(O)C(C)NC(=O)[C@@H](NC(=O)c3nc([C@H](CC(N)=O)NCC(N)C(N)=O)nc(N)c3C)[C@@H](O[C@@H]3O[C@@H](CO)[C@@H](O)[C@@H](O)[C@@H]3O[C@H]3O[C@H](CO)[C@@H](O)[C@H](OC(N)=O)[C@@H]3O)c3c[nH]cn3)[C@@H](C)O)n2)n1 (some centres undefined) |
| 5.58 | 4.86 | CCCC(=O)NCCCCNCCCNC(=O)c1csc(-c2csc(CCNC(=O)[C@@H](NC(=O)[C@@H](C)C(O)C(C)NC(=O)[C@@H](NC(=O)c3nc([C@H](CC(N)=O)NCC(N)C(N)=O)nc(N)c3C)[C@@H](O[C@@H]3O[C@@H](CO)[C@@H](O)[C@@H](O)[C@@H]3OC3O[C@H](CO)[C@@H](O)[C@H](OC(N)=O)[C@@H]3O)c3c[nH]cn3)[C@@H](C)O)n2)n1 (some centres undefined) |

Reference: ChEMBL document CHEMBL1136142, “Synthesis, biological evaluation and DNA binding properties of novel bleomycin analogues” (Bioorg Med Chem Lett, 2003)
